Reference: ChEMBL document CHEMBL1156710, “Design, synthesis and characterization of some bioactive conjugates of curcumin with glycine, glutamic acid, valine and demethylenated piperic acid and study of their antimicrobial and antiproliferative properties” (2008)
Values after ≈ are worked out from the molar mass of the structure shown. Active and inactive are the calls of the source. The rule behind the calls is not given here.

What was measured:
[1] = system: Candida albicans; experiment: Antifungal activity against Candida albicans at 20 umol/ml after 48 hrs; assay type: functional
Summary of the method: (§1)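 Clinical fungal isolates were subcultured on Sabouraud dextrose agar. For the inoculum, cultures were grown on Sabouraud dextrose agar for 48 h at 37 °C. Conidia were dislodged into sterile saline, the suspension was brought to 5 ml, and the microconidia were counted. This suspension was swabbed over Sabouraud dextrose agar plates poured 5 mm deep, and excess was decanted. Sterile 6 mm discs were charged with compound.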

[2] = system: Escherichia coli; experiment: Antibacterial activity against Escherichia coli at 20 umol/ml after 24 hrs by Kirby-Bauer's disk diffusion assay; assay type: functional
Summary of the method: (§2)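 Kirby-Bauer disc diffusion. Compounds were dissolved in acetone and serially diluted. Sterile 6 mm discs were soaked in the solutions and dried. 1 ml of bacterial broth culture was spread on Mueller-Hinton agar plates and the discs were placed aseptically. Plates were incubated upright at 37 °C for 24 h and the inhibition zone was measured with a scale.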

[3] = system: Klebsiella aerogenes; experiment: Antibacterial activity against Klebsiella aerogenes after 18 hrs by broth microdilution susceptibility test; assay type: functional
Summary of the method: (§3)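 Broth microdilution in Mueller-Hinton broth at pH 7.4. Inoculum came from a broth culture grown 4–6 h to log phase. Compound dilutions were […]. Tubes were shaken and incubated at 37 °C for 18 h, then read for turbidity. MIC is the lowest concentration with no turbidity. Each test was run in triplicate and MICs come from at least two repetitions.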

[4] = system: Escherichia coli; experiment: Antibacterial activity against Escherichia coli after 18 hrs by broth microdilution susceptibility test; assay type: functional; summary of the method: as §3
[5] = system: Staphylococcus saprophyticus; experiment: Antibacterial activity against Staphylococcus saprophyticus at 20 umol/ml after 24 hrs by Kirby-Bauer's disk diffusion assay; assay type: functional; summary of the method: as §2
[6] = system: Staphylococcus saprophyticus; experiment: Antibacterial activity against Staphylococcus saprophyticus after 18 hrs by broth microdilution susceptibility test; assay type: functional; summary of the method: as §3
[7] = system: Enterobacter cloacae; experiment: Antibacterial activity against Enterobacter cloacae at 20 umol/ml after 24 hrs by Kirby-Bauer's disk diffusion assay; assay type: functional; summary of the method: as §2
[8] = system: Micrococcus; experiment: Antibacterial activity against Micrococcus at 20 umol/ml after 24 hrs by Kirby-Bauer's disk diffusion assay; assay type: functional; summary of the method: as §2
[9] = system: Enterobacter cloacae; experiment: Antibacterial activity against Enterobacter cloacae after 18 hrs by broth microdilution susceptibility test; assay type: functional; summary of the method: as §3
[10] = system: Micrococcus; experiment: Antibacterial activity against Micrococcus after 18 hrs by broth microdilution susceptibility test; assay type: functional; summary of the method: as §3
[11] = system: Candida parapsilosis; experiment: Antifungal activity against Candida parapsilosis at 20 umol/ml after 48 hrs; assay type: functional
Summary of the method: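 Clinical isolates from diagnosed patients, subcultured on Sabouraud dextrose agar slants at 30 °C for 10–12 days. Inoculum from 48 h SDA cultures at 37 °C, dislodged into sterile saline and brought to 5 ml. Suspension swab-spread on SDA plates poured 5 mm deep, excess decanted. Sterile 6 mm discs charged with compound. Fluconazole reference.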

[12] = system: Micrococcus; experiment: Antibacterial activity against Micrococcus at 10 umol/ml after 24 hrs by Kirby-Bauer's disk diffusion assay; assay type: functional; summary of the method: as §2
[13] = system: Enterobacter cloacae; experiment: Antibacterial activity against Enterobacter cloacae at 5 umol/ml after 24 hrs by Kirby-Bauer's disk diffusion assay; assay type: functional; summary of the method: as §2
[14] = system: Enterobacter cloacae; experiment: Antibacterial activity against Enterobacter cloacae at 10 umol/ml after 24 hrs by Kirby-Bauer's disk diffusion assay; assay type: functional; summary of the method: as §2
[15] = system: Klebsiella aerogenes; experiment: Antibacterial activity against Klebsiella aerogenes at 20 umol/ml after 24 hrs by Kirby-Bauer's disk diffusion assay; assay type: functional; summary of the method: as §2
[16] = system: HeLa; experiment: Antiproliferative activity against human HeLa cells after 48 hrs by MTT assay; assay type: functional, cell-based
Summary of the method: (§4)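 KB and HeLa cells were grown in DMEM with 10% heat-inactivated fetal calf serum and penicillin-streptomycin at 37 °C, 5% CO2. Cells were seeded at 5×10³ per well. After 16 h the medium was replaced with medium containing compound diluted from stock. MTT (from a 5 mg/ml 10× stock) was added for 4 h at 37 °C. Crystals were dissolved in DMSO and OD read at 570 nm, 48 h after treatment.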

[17] = system: KB; experiment: Antiproliferative activity against human KB cells after 48 hrs by MTT assay; assay type: functional, cell-based; summary of the method: as §4
[18] = system: Staphylococcus saprophyticus; experiment: Antibacterial activity against Staphylococcus saprophyticus at 10 umol/ml after 24 hrs by Kirby-Bauer's disk diffusion assay; assay type: functional; summary of the method: as §2
[19] = system: Candida albicans; experiment: Antifungal activity against Candida albicans at 10 umol/ml after 48 hrs; assay type: functional; summary of the method: as §1
[20] = system: Aspergillus fumigatus; experiment: Antifungal activity against Aspergillus fumigatus at 10 umol/ml after 48 hrs; assay type: functional; summary of the method: as §1
[21] = system: Penicillium chrysogenum; experiment: Antifungal activity against Penicillium notatum at 10 umol/ml after 48 hrs; assay type: functional; summary of the method: as §1
[22] = system: Aspergillus fumigatus; experiment: Antifungal activity against Aspergillus fumigatus at 20 umol/ml after 48 hrs; assay type: functional; summary of the method: as §1
[23] = system: Penicillium chrysogenum; experiment: Antifungal activity against Penicillium notatum at 20 umol/ml after 48 hrs; assay type: functional; summary of the method: as §1
[24] = system: Staphylococcus saprophyticus; experiment: Antibacterial activity against Staphylococcus saprophyticus at 5 umol/ml after 24 hrs by Kirby-Bauer's disk diffusion assay; assay type: functional; summary of the method: as §2
[25] = system: Micrococcus; experiment: Antibacterial activity against Micrococcus at 5 umol/ml after 24 hrs by Kirby-Bauer's disk diffusion assay; assay type: functional; summary of the method: as §2
[26] = system: Escherichia coli; experiment: Antibacterial activity against Escherichia coli at 10 umol/ml after 24 hrs by Kirby-Bauer's disk diffusion assay; assay type: functional; summary of the method: as §2

SMILES | inhibition zone (IZ) [1] | inhibition zone (IZ) [2] | Activity [3] | MIC [4] | inhibition zone (IZ) [5] | MIC [6] | inhibition zone (IZ) [7] | inhibition zone (IZ) [8] | MIC [9] | Activity [4] | MIC [10] | inhibition zone (IZ) [12] | inhibition zone (IZ) [15] | MIC [3] | Activity [6] | Activity [9] | also measured
COc1cc(/C=C/C(=O)CC(=O)/C=C/c2ccc(O)c(OC)c2)ccc1O [CURCUMIN] | 15 mm | 10 mm | inactive | 20 mM (≈ 7370 µg/mL) |  |  |  |  |  |  |  |  |  |  |  |  | 
O=C(O)/C=C/C=C/c1ccc(O)c(O)c1 [DEMETHYLENATED PIPERIC ACID] | 16 mm |  | inactive |  | 10 mm | 20 mM (≈ 4120 µg/mL) | 18 mm | 15 mm | 10 mM (≈ 2060 µg/mL) | inactive | 10 mM (≈ 2060 µg/mL) |  |  |  |  |  | 
OC(Cn1cncn1)(Cn1cncn1)c1ccc(F)cc1F [FLUCONAZOLE] | 29 mm |  |  |  |  |  |  |  |  |  |  |  |  |  |  |  | inhibition zone (IZ) [11]: 20 mm
COc1cc(/C=C/C(=O)CC(=O)/C=C/c2ccc(OC(=O)/C=C/C=C/c3ccc(O)c(O)c3)c(OC)c2)ccc1OC(=O)/C=C/C=C/c1ccc(O)c(O)c1 | 16 mm | 16 mm |  | 10 mM (≈ 7450 µg/mL) | 10 mm | 20 mM (≈ 14900 µg/mL) | 18 mm | 16 mm | 5 mM (≈ 3720 µg/mL) |  | 10 mM (≈ 7450 µg/mL) | 12 mm | 11 mm | 20 mM (≈ 14900 µg/mL) |  |  | inhibition zone (IZ) [13]: 12 mm; inhibition zone (IZ) [14]: 14 mm
COc1cc(/C=C/C(=O)CC(=O)/C=C/c2ccc(OC(=O)[C@@H](N)CCC(=O)O)c(OC)c2)ccc1OC(=O)[C@@H](N)CCC(=O)O |  |  |  |  |  |  |  | 18 mm |  | inactive | 5 mM (≈ 3130 µg/mL) | 16 mm | 9 mm | 20 mM (≈ 12500 µg/mL) | inactive | inactive | Activity [16]: Active; Activity [17]: Active
COc1cc(/C=C/C(=O)CC(=O)/C=C/c2ccc(OC(=O)[C@@H](N)C(C)C)c(OC)c2)ccc1OC(=O)[C@@H](N)C(C)C |  | 20 mm | inactive | 5 mM (≈ 2830 µg/mL) | 14 mm | 10 mM (≈ 5670 µg/mL) | 20 mm | 16 mm | 5 mM (≈ 2830 µg/mL) |  | 10 mM (≈ 5670 µg/mL) | 13 mm |  |  |  |  | inhibition zone (IZ) [18]: 12 mm
COc1cc(/C=C/C(=O)CC(=O)/C=C/c2ccc(OC(=O)CN)c(OC)c2)ccc1O [MONOGLYCINOYL CURCUMIN] | 20 mm | 12 mm |  | 20 mM (≈ 8510 µg/mL) |  |  |  |  |  |  |  |  | 18 mm | 5 mM (≈ 2130 µg/mL) | inactive | inactive | inhibition zone (IZ) [19]: 18 mm; inhibition zone (IZ) [11]: 14 mm; inhibition zone (IZ) [20]: 20 mm; inhibition zone (IZ) [21]: 16 mm; inhibition zone (IZ) [22]: 25 mm; inhibition zone (IZ) [23]: 20 mm; Activity [10]: inactive
COc1cc(/C=C/C(=O)CC(=O)/C=C/c2ccc(OC(=O)CN)c(OC)c2)ccc1OC(=O)CN |  |  | inactive | 20 mM (≈ 9650 µg/mL) | 14 mm |  | 12 mm | 15 mm |  |  | 10 mM (≈ 4820 µg/mL) | 13 mm |  |  | inactive | inactive | inhibition zone (IZ) [24]: 10 mm; inhibition zone (IZ) [25]: 10 mm; inhibition zone (IZ) [18]: 12 mm
O=C(O)/C=C/C=C/c1ccc2c(c1)OCO2 [PIPERIC ACID] |  |  |  |  |  |  |  |  |  | inactive |  |  | 8 mm | 20 mM (≈ 4360 µg/mL) | inactive |  | 
COc1cc(/C=C/C(=O)CC(=O)/C=C/c2ccc(OC(=O)[C@@H](N)C(C)C)c(OC)c2)ccc1O [MONOVALINOYL CURCUMIN] |  | 13 mm |  | 10 mM (≈ 4680 µg/mL) |  |  | 25 mm | 26 mm | 2.5 mM (≈ 1170 µg/mL) |  | 2.5 mM (≈ 1170 µg/mL) | 20 mm | 18 mm | 5 mM (≈ 2340 µg/mL) | inactive |  | inhibition zone (IZ) [26]: 11 mm; inhibition zone (IZ) [25]: 19 mm; inhibition zone (IZ) [23]: 12 mm
